Glyco luc inh – increase of ERlucT glycosylation luciferase signal, primary screen, N-linked glycosylation inhibitor project, D54 ERlucT cells, luminescence, set 2; reporter increase, % at 12.5 µM; D54 ERlucT glycosylation luciferase reporter, 24 h; percent of 100 nM tunicamycin response; 0.23% of 360,000 active; AID 588692, 2011;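 active = mean luciferase reporter signal, scaled so untreated is 0 and the glycosylation-blocking control 100, at or above a set limit in every replicate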;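 note: luciferase carries N-glycosylation sites so blocking glycosylation raises the light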
PAX8 inh HTS – inhibitors of PAX8-driven TPO luciferase reporter, primary screen, RMG-I cells, single concentration; SteadyGlo, 24 h; inhibition, % at 12.6 µM; 1.2% of 360,000 active;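 active = mean replicate inhibition at least 60% with every replicate also reaching 60%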;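 note: luciferase light reporting Pax8 driven TPO promoter activity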
HIV Env fusion – inhibitors of HIV-1 Env-driven cell-cell fusion, primary screen, HeLa-JRFL effector, CEM21 target cells, luciferase; inhibition, % at 12.3 µM; 1.1% of 360,000 active;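 active = mean replicate inhibition score of at least 50 and every replicate individually at or above 50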
Rtt109 HAT inh – inhibitors of C. albicans Rtt109/Vps75 HAT, primary screen, biochemical, ThioGlo CoA-SH fluorescence, plate reader; inhibition, % at 34.9 µM; AID 540336, 2011; Histone acetyltransferase RTT109 (Candida albicans (strain SC5314 / ATCC MYA-2876)), …; 0.16% of 330,000 active; purified Rtt109/Vps75, 4 h;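 active = inhibition of at least 50% in every replicate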
Target sequence (Q5AAJ8 whole entry, looked up): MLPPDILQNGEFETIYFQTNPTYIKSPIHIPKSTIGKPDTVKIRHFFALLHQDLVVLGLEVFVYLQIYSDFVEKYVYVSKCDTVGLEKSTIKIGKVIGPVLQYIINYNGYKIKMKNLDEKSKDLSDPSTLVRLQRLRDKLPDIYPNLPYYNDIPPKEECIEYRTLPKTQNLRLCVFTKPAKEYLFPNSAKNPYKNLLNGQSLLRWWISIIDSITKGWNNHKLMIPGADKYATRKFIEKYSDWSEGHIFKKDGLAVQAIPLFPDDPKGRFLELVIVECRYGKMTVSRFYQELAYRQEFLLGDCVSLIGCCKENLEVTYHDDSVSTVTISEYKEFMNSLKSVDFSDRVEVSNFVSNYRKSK
Arrestin-AP2 inh – inhibitors of beta-arrestin/AP2 binding, primary screen, biochemical, GPCR trafficking, flow cytometry; 0.31% of 340,000 active; inhibition, % at 10 µM; FITC-arrestin peptide / GST-AP2 beads; AP2 beta2 appendage carries R879A mutation; AID 504490, 2011;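 active = inhibition above a set limit, near 3 SD of compounds lacking own fluorescence, cut at about 54% in these data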
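System: GST-AP2 R879A glutathione beads | Also added: FITC-arrestin peptide, 50 nM | Times: 12 min plus 1 h, RT | Signal: Bead flow cytometry, FITC channel | Buffer or medium: PBS with 0.05% Tween 20 and 0.1% BSA | Read-out basis: Percent drop in bead-associated FITC signal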
PfHsp90 yeast 2 – growth inhibition of PfHsp90-expressing yeast, primary screen, antimalarial PfHsp90 inhibitor project, S. cerevisiae, BacTiter-Glo luminescence, single point, set 2 | BacTiter-Glo ATP, 48 h; yeast lacking PDR1 and PDR3 efflux regulators | inhibition, % at 9.4 µM | 0.32% of 310,000 active | AID 504621, 2011;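 active = every replicate shows inhibition above about 80%, whatever the replicate mean, limit read from the data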
Of the large screens only hits and unclear results are named; the others gave an inactive call; [ ] = another dose, or the depositor's remark. Shown are actives, neighbours in structure and some others; about 2.3% of the full set was active somewhere.

CCOC(=O)c1cc2sccc2n1CC(=O)N1c2ccccc2CC1C (centres undefined)	Glyco luc inh 377 (no result: PAX8 inh HTS, PfHsp90 yeast 2)
COc1ccc(-c2ccc3c(c2)[C@@H]2[C@@H](CCN2C(=O)Cc2cccnc2)[C@@H](CO)N3C)cc1	none (no result: Glyco luc inh, HIV Env fusion, Rtt109 HAT inh, Arrestin-AP2 inh, PfHsp90 yeast 2)
CN1c2ccc(C#Cc3cccnc3)cc2[C@@H]2[C@@H](CCN2C(=O)Cc2cccnc2)[C@@H]1CO	PAX8 inh HTS 87.9 (no result: Glyco luc inh, HIV Env fusion, Rtt109 HAT inh, Arrestin-AP2 inh, PfHsp90 yeast 2)
Cc1cc(-c2nnc3n2N=C(c2ccc(-c4ccccc4)cc2)CS3)n[nH]1	Glyco luc inh 37 (no result: PAX8 inh HTS, HIV Env fusion)
FC(F)(F)c1ccncc1-c1nnnn1-c1ccc(Cl)cc1	none
CCN(CC(=O)Nc1c(F)cccc1F)C(=O)c1cc(S(=O)(=O)N(C)C)ccc1N1CCCC1	PAX8 inh HTS 90
Cn1c(Cl)cnc1C1CC(=O)c2cc(Cl)ccc2O1 (centres undefined)	PAX8 inh HTS 72
OCC1CCCN(C(=S)Nc2ccc(OC(F)F)cc2)C1 (centres undefined)	PAX8 inh HTS 135.6 (no result: HIV Env fusion)
COC(=O)C[C@H]1CC[C@H]2[C@@H](COc3ccc(NC(=O)c4ccccc4OC)cc3C(=O)N2C)O1	none (no result: Glyco luc inh, PAX8 inh HTS, Rtt109 HAT inh, Arrestin-AP2 inh, PfHsp90 yeast 2)
O=C(C[C@@H]1CC[C@@H]2[C@H](COC[C@@H](O)CN2Cc2ccc(Oc3ccccc3)cc2)O1)N1CCOCC1	none (no result: Glyco luc inh, HIV Env fusion, Rtt109 HAT inh, Arrestin-AP2 inh, PfHsp90 yeast 2)
C[C@@H]1CN([C@H](C)CO)C(=O)c2c(c3ccccc3n2C)-c2ccccc2CO[C@@H]1CN(C)C(=O)Nc1cccc(C(F)(F)F)c1	none (no result: Glyco luc inh, HIV Env fusion, Rtt109 HAT inh, Arrestin-AP2 inh, PfHsp90 yeast 2)
CN1CCN(C(=O)C[C@H]2CC[C@@H]3[C@H](COC[C@@H](O)CN3C(=O)Nc3ccc(Cl)cc3)O2)CC1	none (no result: Glyco luc inh, HIV Env fusion, Rtt109 HAT inh, Arrestin-AP2 inh, PfHsp90 yeast 2)
CCCC#Cc1ccc2c(c1)O[C@@H](CN(C)S(=O)(=O)c1cccc(OC)c1)[C@@H](C)CN([C@@H](C)CO)S2(=O)=O	PAX8 inh HTS 66 (no result: Glyco luc inh, Rtt109 HAT inh, Arrestin-AP2 inh, PfHsp90 yeast 2)
CCCCN(C(=O)c1cc(S(=O)(=O)N2CCCCCC2)ccc1OC)c1ccccc1	HIV Env fusion 93 (no result: PAX8 inh HTS, PfHsp90 yeast 2)
CCOC(=O)c1sc2nc3c(SCCC#N)cc(C(=O)c4cc(F)ccc4O)cn3c(=O)c2c1C	none
O=C(Nc1ccccc1)Nc1cc(OCC(F)(F)F)cc(OCC(F)(F)F)c1	PAX8 inh HTS 94.8, HIV Env fusion 62.1
CCCS(=O)(=O)N1CCCC(c2nc(-c3cccc(OC)c3)no2)C1 (centres undefined)	none (no result: PAX8 inh HTS, HIV Env fusion)
CC(C)(C)[S@](=O)N1Cc2cc(C(=O)N3CCCCC3)nc(-c3cccc(C4=CCCC4)c3)c2[C@@H]1CCO	none (no result: Glyco luc inh, HIV Env fusion, Rtt109 HAT inh, Arrestin-AP2 inh, PfHsp90 yeast 2)
CCCC#Cc1ccc2c(c1)O[C@H](CN(C)S(=O)(=O)c1cccc(F)c1)[C@H](C)CN([C@H](C)CO)S2(=O)=O	none (no result: Glyco luc inh, PAX8 inh HTS, Rtt109 HAT inh, Arrestin-AP2 inh, PfHsp90 yeast 2)
c1ccc(-c2cc(-c3nnc4n3N=C(c3ccc5ccccc5c3)CS4)[nH]n2)cc1	Glyco luc inh 46 (no result: PAX8 inh HTS)
CCOC(=O)C1=CN(Cc2cccc(F)c2)S(=O)(=O)N(CC)C1c1ccccc1 (centres undefined)	PAX8 inh HTS 86
C[C@@H]1CCCCO[C@@H](CN(C)S(=O)(=O)c2cccs2)[C@@H](C)CN([C@@H](C)CO)C(=O)c2cc(NC(=O)CCCN(C)C)ccc2O1	none (no result: Glyco luc inh, PAX8 inh HTS, Rtt109 HAT inh, Arrestin-AP2 inh, PfHsp90 yeast 2)
Cc1noc(C)c1NC(=O)N(C)C[C@@H]1OCCCC[C@H](C)Oc2ccc(NC(=O)Nc3ccccc3)cc2C(=O)N([C@H](C)CO)C[C@@H]1C	none (no result: Glyco luc inh, Rtt109 HAT inh, Arrestin-AP2 inh, PfHsp90 yeast 2)
CCCC#Cc1ccc2c(c1)O[C@H](CN(C)S(=O)(=O)c1cccc(OC)c1)[C@@H](C)CN([C@H](C)CO)S2(=O)=O	none (no result: Glyco luc inh, Rtt109 HAT inh, Arrestin-AP2 inh, PfHsp90 yeast 2)
CC(C)CCOC(=O)C[N+](C)(C)CCOC1CC2CCC1(C)C2(C)C (centres undefined)	HIV Env fusion 76
C[C@@H]1CN([C@@H](C)CO)C(=O)c2cc(NS(=O)(=O)c3ccccc3)ccc2O[C@H]1CN(C)Cc1ccccc1	none (no result: Glyco luc inh, Rtt109 HAT inh, Arrestin-AP2 inh, PfHsp90 yeast 2)
